Data published in ChEMBL document CHEMBL1799996, “Novel C8-linked pyrrolobenzodiazepine (PBD)-heterocycle conjugates that recognize DNA sequences containing an inverted CCAAT box” (2011).

Columns and labels:
[1] = tested on: Nucleic Acid; assay: Binding affinity to calf thymus DNA assessed as change in melting temperature at 5 uM at pH 7 after 4 hrs by thermal denaturation assay; assay type: nucleic-acid assay; settings: Bos taurus
[2] = tested on: Nucleic Acid; assay: Binding affinity to calf thymus DNA assessed as change in melting temperature at 5 uM at pH 7 after 18 hrs by thermal denaturation assay; assay type: nucleic-acid assay; settings: Bos taurus
[3] = Cytotoxicity against human NCI60 cells; assay type: functional
Summary of the method: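 NCI 60-cell-line panel. GI50, TGI and LC50 (50% growth inhibition, total growth inhibition and 50% lethality) are given as the mean across all 60 lines.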

[4] = tested on: Nucleic Acid; assay: Binding affinity to ICB2 site of human topoisomerase 2alpha promoter after 17 hrs by DNase 1 footprinting assay; assay type: nucleic-acid assay
Summary of the method: (§1)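 Reported value is the lowest conjugate concentration that gives a measurable footprint at the respective inverted CCAAT site.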

[5] = tested on: Nucleic Acid; assay: Binding affinity to ICB1 site of human topoisomerase 2alpha promoter after 17 hrs by DNase 1 footprinting assay; assay type: nucleic-acid assay; summary of the method: as §1

SMILES	ΔTm [1] [°C]	ΔTm [2] [°C]	GI50 [3] [µM]	LC50 (50% lethal concentration) [3] [µM]	TGI [3] [µM]	Activity [4] [µM]	Activity [5] [µM]
COC(=O)CCCOc1cc2c(cc1OC)C(=O)N1CCC[C@H]1C=N2	0.3	0.4	1.74	46.8	11.8		
COC(=O)c1cc(NC(=O)c2cc(NC(=O)CCCOc3cc4c(cc3OC)C(=O)N3CCC[C@H]3C=N4)cn2C)cn1C	14.5	15.1	0.011	10	0.12	1	1
